In this test the target is T1, OR1D2 (Homo sapiens) (UniProt P34982).
T1 sequence (whole entry): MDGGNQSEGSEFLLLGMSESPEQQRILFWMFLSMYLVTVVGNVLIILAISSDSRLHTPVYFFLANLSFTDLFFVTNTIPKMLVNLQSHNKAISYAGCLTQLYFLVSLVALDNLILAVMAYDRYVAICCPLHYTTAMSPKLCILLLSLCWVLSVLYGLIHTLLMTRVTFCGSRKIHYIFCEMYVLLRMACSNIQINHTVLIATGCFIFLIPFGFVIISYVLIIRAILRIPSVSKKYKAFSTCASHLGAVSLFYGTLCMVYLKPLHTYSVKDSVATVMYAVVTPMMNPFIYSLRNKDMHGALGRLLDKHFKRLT
The conditions noted are these: stereoisomer not certain. The method in brief:
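Each entry records the cell line, G-protein, co-transfected protein and tags used. Methods varied with the source, often transient luciferase assays in mammalian cell lines. A receptor–molecule pair is called responsive (active) if the original authors judged its signal statistically different from baseline and non-responsive (inactive) otherwise.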
Turning to `CC(C=O)Cc1ccc(C(C)C)cc1` (stereo unspecified), the “odorant receptor agonist call” value was “active”.
Under `CC(C)c1ccccc1` stands “inactive”.
Under `CCC(S)C(C)CO` (stereo unspecified) stands “inactive”; under `CCCCCC(S)C(C)CO` (stereo unspecified), “inactive”; under `CCC1OC(C)=C(O)C1=O` (stereo unspecified), “inactive”.
Under `O=C(O)CCc1ccccc1` stands “inactive”.
`CC1=C(O)C(=O)OC1C` (stereo unspecified): the “odorant receptor agonist call” value is “inactive”.
As for `CC(C=O)Cc1ccc(C(C)(C)C)cc1` (stereo unspecified), the “odorant receptor agonist call” value is “inactive”.
To `CCCC(S)CCOC(C)=O` (stereo unspecified) belongs “inactive”.
Take `CC(CCO)c1ccccc1` (stereo unspecified): the “odorant receptor agonist call” value was “inactive”.
Regarding `CCCCCCC=CCCC=O`, the “odorant receptor agonist call” value was “inactive”.
Under `CCc1ccc(CC(C)(C)C=O)cc1` stands “active”.
Under `COc1ccc(CC(C)C=O)cc1` (stereo unspecified) stands “active”; under `CCCCC(S)C(C)CO` (stereo unspecified), “inactive”; under `CC(CC=O)c1ccccc1` (stereo unspecified), “active”.
Under `Cc1cnc(C)c(C)n1` stands “inactive”; under `CCCCCC(=O)C(C)C(C)=O` (stereo unspecified), “inactive”.
For the molecule `O=CCCCCc1ccccc1`, the “odorant receptor agonist call” value is “inactive”.
Consider `CC(CO)CS` (stereo unspecified), for which the “odorant receptor agonist call” value was “inactive”.
For `O=CCCc1ccccc1`, the “odorant receptor agonist call” value was “active”.
Under `CCC1OC(=O)C(O)=C1C` (stereo unspecified) stands “inactive”; under `CC=Cc1ccc(OC)cc1`, “inactive”.
Under `CC(C)(C)c1ccc(OCC=O)cc1` stands “active”; under `CC1=NC(C)C(C)S1` (stereo unspecified), “inactive”.
As for `O=CCCCc1ccccc1`, the “odorant receptor agonist call” value is “active”.
`CC1=C(O)C(=O)C(C)O1` (stereo unspecified): the “odorant receptor agonist call” value is “inactive”.
